What is called IC50 is the concentration needed to halve the response being measured.

The target of experiment [1] is T1, Aminopeptidase N (Sus scrofa, UniProt P15145).
T1 sequence (P15145 whole entry): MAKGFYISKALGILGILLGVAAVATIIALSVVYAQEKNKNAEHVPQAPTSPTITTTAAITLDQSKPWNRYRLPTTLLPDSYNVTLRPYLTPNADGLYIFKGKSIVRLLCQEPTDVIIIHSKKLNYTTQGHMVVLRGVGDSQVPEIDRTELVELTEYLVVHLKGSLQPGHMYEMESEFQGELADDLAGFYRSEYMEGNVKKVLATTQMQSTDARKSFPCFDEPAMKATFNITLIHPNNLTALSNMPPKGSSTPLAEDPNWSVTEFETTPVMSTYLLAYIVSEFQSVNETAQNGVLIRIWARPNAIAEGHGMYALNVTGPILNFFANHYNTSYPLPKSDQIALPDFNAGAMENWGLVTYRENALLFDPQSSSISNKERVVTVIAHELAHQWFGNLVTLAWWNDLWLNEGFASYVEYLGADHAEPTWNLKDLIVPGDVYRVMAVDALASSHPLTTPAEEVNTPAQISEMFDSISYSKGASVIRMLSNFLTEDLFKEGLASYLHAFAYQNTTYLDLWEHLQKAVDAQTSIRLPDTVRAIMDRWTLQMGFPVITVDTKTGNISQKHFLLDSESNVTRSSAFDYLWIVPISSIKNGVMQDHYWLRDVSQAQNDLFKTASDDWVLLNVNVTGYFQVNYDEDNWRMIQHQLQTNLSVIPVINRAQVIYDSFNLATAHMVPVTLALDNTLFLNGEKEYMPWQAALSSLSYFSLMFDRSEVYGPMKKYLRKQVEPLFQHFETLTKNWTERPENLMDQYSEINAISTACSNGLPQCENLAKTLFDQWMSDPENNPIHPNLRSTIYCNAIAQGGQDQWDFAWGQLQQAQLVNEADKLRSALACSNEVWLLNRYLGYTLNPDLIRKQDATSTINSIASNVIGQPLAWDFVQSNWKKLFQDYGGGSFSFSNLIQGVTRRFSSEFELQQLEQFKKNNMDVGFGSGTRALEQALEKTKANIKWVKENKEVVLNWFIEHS
Nature of the experiment: Inhibition of pig kidney microsomal APN assessed as hydrolysis of L-Leu-p-nitroanilide after 1 hr by spectrophotometry. An outline of the steps: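 Porcine kidney microsomal aminopeptidase in 50 mM PBS, pH 7.2, with L-Leu-p-nitroanilide as substrate. Incubated with a range of inhibitor concentrations at 37 °C. Triplicate experiments, reported as mean ± standard deviation.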

Experiment [2] can be described thus: Selectivity ratio of IC50 for MMP-2 to IC50 for pig kidney microsomal APN.
The target in experiment [3] is 72 kDa type IV collagenase (Homo sapiens, UniProt P08253). Briefly: Inhibition of human MMP-2 after 30 mins by spectrophotometry. An outline of the steps:
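MMP-2 was incubated with synthetic substrate and inhibitor in 50 mM sodium borate, pH 8.5, for 30 min at 37 °C. TNBS (0.03%, m/v) was then added for 20 min at room temperature. Absorbance was read at 450 nm. IC50 is the mean ± standard deviation of triplicate experiments.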

For experiment [4], the target named is Aminopeptidase N (Homo sapiens, UniProt P15144). Nature of the experiment: Inhibition of APN in human HL60 cells assessed as hydrolysis of L-Leu-p-nitroanilide by spectrophotometry. Format: cell-based, HL-60. A digest of the protocol: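 Intact HL-60 cells suspended in PBS (1×10^5/well) served as the enzyme source, with L-Leu-p-nitroanilide as substrate. Cells were incubated at 37 °C with a range of inhibitor concentrations. Values are means of three independent experiments.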
Aminopeptidase N (Homo sapiens, UniProt P15144), sequence (P15144 whole entry): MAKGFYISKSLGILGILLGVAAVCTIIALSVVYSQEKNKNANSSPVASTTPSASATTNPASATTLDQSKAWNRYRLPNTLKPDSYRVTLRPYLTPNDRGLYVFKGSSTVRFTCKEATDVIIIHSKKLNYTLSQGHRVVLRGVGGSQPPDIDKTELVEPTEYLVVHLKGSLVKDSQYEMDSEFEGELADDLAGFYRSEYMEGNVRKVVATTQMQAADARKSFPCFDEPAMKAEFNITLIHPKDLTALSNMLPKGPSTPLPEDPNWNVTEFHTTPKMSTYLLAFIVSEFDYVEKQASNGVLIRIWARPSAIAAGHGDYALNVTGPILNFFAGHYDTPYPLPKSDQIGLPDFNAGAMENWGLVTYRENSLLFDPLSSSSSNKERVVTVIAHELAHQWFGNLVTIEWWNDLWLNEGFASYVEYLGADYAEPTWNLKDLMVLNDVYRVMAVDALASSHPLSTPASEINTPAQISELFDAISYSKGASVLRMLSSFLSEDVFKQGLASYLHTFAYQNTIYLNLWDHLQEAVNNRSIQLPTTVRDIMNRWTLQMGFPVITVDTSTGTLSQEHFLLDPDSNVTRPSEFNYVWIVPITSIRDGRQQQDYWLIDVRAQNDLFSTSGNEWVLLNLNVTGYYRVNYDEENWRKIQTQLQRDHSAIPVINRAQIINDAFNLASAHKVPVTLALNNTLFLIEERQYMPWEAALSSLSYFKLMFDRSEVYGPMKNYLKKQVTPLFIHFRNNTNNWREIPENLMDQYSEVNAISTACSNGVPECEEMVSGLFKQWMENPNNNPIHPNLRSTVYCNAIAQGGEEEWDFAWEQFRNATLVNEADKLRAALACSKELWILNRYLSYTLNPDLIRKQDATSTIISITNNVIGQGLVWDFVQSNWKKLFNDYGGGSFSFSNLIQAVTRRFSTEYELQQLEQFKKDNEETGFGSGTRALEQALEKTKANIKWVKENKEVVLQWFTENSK

Experiment [5] deals with MDA-MB-231. Nature of the experiment: Antiproliferative activity against human MDA-MB-231 cells expressing low levels of APN after 48 hrs by MTT assay. It is filed as functional, cell-based. The conditions noted are these: MDA-MB-231, 48 h. A digest of the protocol:
(§1)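 Cells kept in RPMI1640 plus 10% FBS at 37 °C, 5% CO2. Seeded 1×10^4/well and grown 4 h before inhibitors were added over a range of concentrations. After 48 h exposure, MTT (0.5 mg/mL) was added and the formazan dissolved in DMSO. Read-out was OD at 570 nm.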
(Tetrazolium assays rely on reduction of a dye to a coloured formazan, in cell work by metabolically active cells.)

Experiment [6] has as its system HL-60. Briefly: Antiproliferative activity against human HL60 cells expressing high levels of APN after 48 hrs by MTT assay. The conditions noted are these: HL-60, 48 h. Format: functional, cell-based. An outline of the steps:
as §1

72 kDa type IV collagenase, sequence (P08253 whole entry): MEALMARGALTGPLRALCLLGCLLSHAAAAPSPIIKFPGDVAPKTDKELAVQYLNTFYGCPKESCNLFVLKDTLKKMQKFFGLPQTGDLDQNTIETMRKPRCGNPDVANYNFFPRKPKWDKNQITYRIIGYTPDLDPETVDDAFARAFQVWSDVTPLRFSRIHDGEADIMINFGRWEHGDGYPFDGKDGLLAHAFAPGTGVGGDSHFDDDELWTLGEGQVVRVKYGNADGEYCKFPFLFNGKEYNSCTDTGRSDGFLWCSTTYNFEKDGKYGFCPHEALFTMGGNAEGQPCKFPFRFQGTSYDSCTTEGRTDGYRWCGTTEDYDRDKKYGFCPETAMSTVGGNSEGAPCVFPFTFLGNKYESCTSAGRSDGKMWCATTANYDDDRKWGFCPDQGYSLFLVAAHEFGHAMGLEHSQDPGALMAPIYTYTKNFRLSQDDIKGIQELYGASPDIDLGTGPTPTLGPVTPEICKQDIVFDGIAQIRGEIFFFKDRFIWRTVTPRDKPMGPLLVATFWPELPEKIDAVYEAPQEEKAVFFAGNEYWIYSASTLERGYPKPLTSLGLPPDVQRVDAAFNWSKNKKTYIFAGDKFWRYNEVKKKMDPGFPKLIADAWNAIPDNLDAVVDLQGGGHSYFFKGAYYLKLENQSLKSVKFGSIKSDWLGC

For `CC(C)C[C@H](NC(=O)[C@@H](O)CN)C(=O)NC[C@H](N)[C@@H](O)c1ccc([N+](=O)[O-])cc1`, the IC50 in experiment [1] turned out to be 19.6 µM; in experiment [3], 83.9 µM. In addition, in experiment [2], the Ratio IC50 was determined as 4.2.

Take `N[C@@H](CNC(=O)[C@@H]1Cc2ccc(O)cc2CN1)[C@@H](O)c1ccc([N+](=O)[O-])cc1`: the IC50 in experiment [1] is 441 µM; in experiment [3], above 1000 µM. Also, the Ratio IC50 in experiment [2] is above 2.3.

On to `N[C@H](Cc1ccccc1)C(=O)N[C@H](Cc1ccccc1)C(=O)NC[C@H](N)[C@@H](O)c1ccc(I)cc1`, for which the IC50 in experiment [1] was above 1000 µM; in experiment [3] it was 107 µM. Further, in experiment [2], the Ratio IC50 was below 0.1.

Regarding `CC(C)C[C@H](NC(=O)[C@H](N)Cc1ccccc1)C(=O)NC[C@H](N)[C@@H](O)c1ccc([N+](=O)[O-])cc1`, the IC50 in experiment [1] is 74.7 µM; in experiment [3], 106 µM. In addition, in experiment [2], the Ratio IC50 was 1.4.

Consider `CC(C)C[C@H](N)C(=O)N[C@H](Cc1ccccc1)C(=O)NC[C@H](N)[C@@H](O)c1ccc(N)cc1`, for which the IC50 in experiment [1] is 6.1 µM; in experiment [4], 39.4 µM; in experiment [5], 3650 µM; in experiment [3], 134 µM; in experiment [6], 1340 µM. In addition, the Ratio IC50 in experiment [2] is 22.3.

As for `NCCCC[C@H](N)C(=O)NC[C@H](N)[C@@H](O)c1ccc([N+](=O)[O-])cc1`, the IC50 is 50.1 µM in experiment [1] and 84.3 µM in experiment [3]. The Ratio IC50 in experiment [2] was found to be 1.7.

Regarding `Nc1ccc([C@H](O)[C@@H](N)CNC(=O)[C@@H](N)Cc2ccc(O)cc2)cc1`, the figures for the IC50 in experiment [1] and in experiment [3] were 114 µM and 111 µM, respectively. Besides, the Ratio IC50 in experiment [2] was 1.

With `NC[C@H](O)C(=O)N[C@H](Cc1ccccc1)C(=O)NC[C@H](N)[C@@H](O)c1ccc([N+](=O)[O-])cc1`, the concentration for half-maximal inhibition (IC50) is 6.5 µM in experiment [1]; 66.3 µM in experiment [4]; 4130 µM in experiment [5]; 40.6 µM in experiment [3]; 2040 µM in experiment [6]. In addition, the Ratio IC50 in experiment [2] was found to be 6.3.

As for `N[C@H](Cc1ccccc1)C(=O)NC[C@H](N)[C@@H](O)c1ccc([N+](=O)[O-])cc1`, the IC50 in experiment [1] worked out at 42.2 µM; in experiment [3] it was 67.4 µM. Besides, the Ratio IC50 in experiment [2] came out at 1.6.

For `Nc1ccc([C@H](O)[C@@H](N)CNC(=O)[C@@H](Cc2ccccc2)NC(=O)[C@H](N)Cc2ccccc2)cc1`, the values for the half-maximal inhibitory concentration (IC50) in experiment [1] and in experiment [3] were 30.6 µM and 40.4 µM, respectively. The Ratio IC50 in experiment [2] was 1.3.

`N[C@H](Cc1ccccc1)C(=O)NC[C@H](O)C(=O)NC[C@H](N)[C@@H](O)c1ccc([N+](=O)[O-])cc1`: the IC50 in experiment [1] is 17.6 µM; in experiment [4] it was 616 µM; in experiment [5], 7320 µM; in experiment [3], 109 µM; in experiment [6] it was 3150 µM. The Ratio IC50 in experiment [2] is 6.1.

Take `NC[C@H](O)C(=O)NC[C@H](N)[C@@H](O)c1ccc([N+](=O)[O-])cc1`: the IC50 in experiment [1] is 164 µM; in experiment [3] it was 100 µM.

In the case of `CC(C)C[C@H](N)C(=O)N[C@H](Cc1ccccc1)C(=O)NC[C@H](N)[C@@H](O)c1ccc([N+](=O)[O-])cc1`, the IC50 in experiment [1] is 9.4 µM; in experiment [4], 290 µM; in experiment [5] it was 1320 µM; in experiment [3], 173 µM; in experiment [6] it was 2150 µM. The Ratio IC50 in experiment [2] came out at 19.2.

On to `N[C@H](Cc1ccccc1)C(=O)N[C@H](Cc1ccccc1)C(=O)NC[C@H](N)[C@@H](O)c1ccc([N+](=O)[O-])cc1`, for which the IC50 amounted to 134 µM in experiment [1] and 44.1 µM in experiment [3]. In experiment [2], the Ratio IC50 came to 0.3.

Regarding `CC(C)C[C@H](NC(=O)[C@H](N)Cc1ccccc1)C(=O)NC[C@H](N)[C@@H](O)c1ccc(N)cc1`, the IC50 in experiment [1] was 31.6 µM; in experiment [3] it was 94 µM. In addition, the Ratio IC50 in experiment [2] came out at 3.

As to `N[C@H](Cc1ccccc1)C(=O)N[C@@H](CO)C(=O)NC[C@H](N)[C@@H](O)c1ccc([N+](=O)[O-])cc1`, the values for the IC50 in experiment [1] and in experiment [3] were 21.6 µM and 110 µM, respectively. In addition, the Ratio IC50 in experiment [2] came out at 5.

`CC(C)C[C@H](N)C(=O)NC[C@H](N)[C@@H](O)c1ccc([N+](=O)[O-])cc1`: the half-inhibitory concentration (IC50) is 80.6 µM in experiment [1] and 143 µM in experiment [3]. Moreover, the Ratio IC50 in experiment [2] came to 1.8.

Regarding `CC(C)C[C@H](NC(=O)[C@@H](O)[C@H](N)Cc1ccccc1)C(=O)O` [UBENIMEX], the IC50 was 5080 µM in experiment [5] and 120 µM in experiment [3].

Regarding `CC(C)C[C@H](NC(=O)[C@H](N)Cc1ccccc1)C(=O)NC[C@H](N)[C@@H](O)c1ccc(I)cc1`, the IC50 came out at 105 µM in experiment [1] and 52.7 µM in experiment [3]. In addition, in experiment [2], the Ratio IC50 is 0.5.

As for `NCCCC[C@H](N)C(=O)NC[C@H](N)[C@@H](O)c1ccc(N)cc1`, the IC50 was 136 µM in experiment [1] and 157 µM in experiment [3]. Also, in experiment [2], the Ratio IC50 is 1.2.

For `CC(C)C[C@H](N)C(=O)NC[C@H](N)[C@@H](O)c1ccc(I)cc1`, the 50% inhibitory concentration (IC50) in experiment [1] stood at 30.6 µM; in experiment [3], 120 µM. Further, in experiment [2], the Ratio IC50 worked out at 3.9.

On to `N[C@@H](Cc1ccc(O)cc1)C(=O)NC[C@H](N)[C@@H](O)c1ccc(I)cc1`, for which the IC50 came to 21.6 µM in experiment [1] and 42.2 µM in experiment [3]. Also, in experiment [2], the Ratio IC50 worked out at 2.

`N[C@@H](Cc1ccc(O)cc1)C(=O)NC[C@H](N)[C@@H](O)c1ccc([N+](=O)[O-])cc1`: the IC50 in experiment [1] is 39.2 µM; in experiment [3], 61.3 µM. In addition, the Ratio IC50 in experiment [2] was 1.6.

In the case of `CC(C)C[C@H](N)C(=O)NC[C@H](N)[C@@H](O)c1ccc(N)cc1`, the half-maximal inhibitory concentration (IC50) in experiment [1] came out at 63.2 µM; in experiment [3], 119 µM. Also, the Ratio IC50 in experiment [2] amounted to 1.9.

For the compound `N[C@@H](CS)C(=O)NC[C@H](N)[C@@H](O)c1ccc([N+](=O)[O-])cc1`, the half-inhibitory concentration (IC50) in experiment [1] was 12.4 µM; in experiment [4], 248 µM; in experiment [5], 4220 µM; in experiment [3], 152 µM; in experiment [6], 2320 µM. Further, the Ratio IC50 in experiment [2] was found to be 12.7.

`NC[C@H](N)[C@@H](O)c1ccc([N+](=O)[O-])cc1`: the IC50 is 894 µM in experiment [1] and above 1000 µM in experiment [3]. Besides, in experiment [2], the Ratio IC50 was above 1.1.

`CC(C)C[C@H](N)C(=O)N[C@H](Cc1ccccc1)C(=O)NC[C@H](N)[C@@H](O)c1ccc(I)cc1`: the IC50 was determined as 11.3 µM in experiment [1] and 86.6 µM in experiment [3]. For the same compound, in experiment [2], the Ratio IC50 was 7.7.

As to `N[C@@H](CO)C(=O)NC[C@H](N)[C@@H](O)c1ccc([N+](=O)[O-])cc1`, the IC50 in experiment [1] was found to be 423 µM; in experiment [3], 331 µM. Besides, the Ratio IC50 in experiment [2] is 0.8.

For `Nc1ccc([C@H](O)[C@@H](N)CNC(=O)[C@H](N)Cc2ccccc2)cc1`, the half-inhibitory concentration (IC50) in experiment [1] turned out to be 141 µM; in experiment [3], 149 µM. Moreover, in experiment [2], the Ratio IC50 was determined as 1.1.

The values are drawn from ChEMBL document CHEMBL1817563, “Novel aminopeptidase N (APN/CD13) inhibitors derived from chloramphenicol amine” (Bioorg Med Chem, 2011).
